Yeast fitness data for 167 variants are collected here from the RNAGym collection of RNA variant scans (doi:10.1126/science.aae0568).

This sample holds only a part of the variants without activity.

B1: tRNA (parent)
chain: GUUCCGUUGGCGUAAUGGUAACGCGUCUCCCUCCUAAGGAGAAGACUGCGGGUUCGAGUCCCGUACGGAACG

The variants in this data set derive from B1. The data set is described as follows: yeast fitness relative to wild type (ratio to wild type); higher = fitter; tRNA-Arg(CCU), competitive growth, 37 C, YPD. The method, boiled down:
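Gene amplicons from the start population and from each of six end populations were read by 100-nucleotide paired-end sequencing. Those end populations came from pooled Saccharomyces cerevisiae strains carrying tRNA-Arg(CCU) gene variants at the native locus, competed in YPD at 37°C for 24 hours. Fitness relative to wild type was worked out from changes in genotype frequencies. Genotypes needed ≥ 100 starting reads, and estimates < 0.5 were set to 0.5.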
As for A21G G25C C27G A42C A43G, the yeast fitness was at most 0.5. The result for A21G G23A C27G G39C A45G reads at most 0.5; that for A21G C24A A43U A57U C66A, 0.574; that for A21G C27G C29U U35G, 0.552. In the case of A21G C55G C66U A69C, the yeast fitness is at most 0.5.

As to A21G G25C A65G, the yeast fitness was 0.751. For the variant A21G A45U A69U, the yeast fitness stood at 1.07. In the case of A21G C34A C55A A69C it was 0.565; in that of A21G C34G C66U, at most 0.5. With A21G C22U C24G G25C U32A C34U G39C A45G, the yeast fitness was at most 0.5.

For the variant A21G C46U C60A, the yeast fitness was at most 0.5. The result for A21G G23A G52C C61U reads at most 0.5; that for A21G C22G C29G, at most 0.5; that for A21G C29U C31U, at most 0.5. The result for A21G C22U C30G G51A reads 0.538; that for A21G C30G G67U, at most 0.5. The result for A21G C30U reads 0.97; that for A21G C30G, 0.784.

A21G C33A C49U C55G: the yeast fitness is at most 0.5.

In the case of A21G C22G U35G A36C, the yeast fitness turned out to be 0.746. For A21G C29A G48C, the yeast fitness turned out to be 0.57. Turning to A21G G23C, the yeast fitness was found to be 0.676. As to A21G G23A, the yeast fitness amounted to 0.787. A21G C24G C31G A43U: the yeast fitness was at most 0.5.

On to A21G C22U U32C C33A A37G A57C, for which the yeast fitness was at most 0.5.

As to A21G G25C C29A C55G G68C, the yeast fitness was at most 0.5. In the case of A21G A45U A65U it was 0.674; in that of A21G C22U A42U A69U, at most 0.5; in that of A21G C33G G67A, at most 0.5. As to A21G C22U A70U, the yeast fitness is 0.619. The result for A21G C46U G52C reads 0.794; that for A21G C29G A65U G67U, at most 0.5; that for A21G C33U, 0.73.

For A21G C27G C49U, the yeast fitness came out at 0.557. In the case of A21G C30G A69C, the yeast fitness turned out to be 0.544.

Turning to A21G C24U C33U, the yeast fitness was at most 0.5.

On to A21G C22U A43C, for which the yeast fitness was determined as 0.57.

A21G C29U G41C C55U G68C: the yeast fitness is at most 0.5. The result for A21G C29A A37G A42U reads 0.516. Take A21G C30A C33G U59A C66U: the yeast fitness worked out at 0.535. For A21G A45U, the yeast fitness worked out at 0.902. Regarding A21G C22U A45C, the yeast fitness came to 0.539. In the case of A21G G38C G68C it was at most 0.5. The result for A21G C61G U64G reads 0.586; that for A21G C49U A70G, 0.817.

For A21G G23A C31U, the yeast fitness worked out at 0.528.

On to A21G C31U G52C G68A, for which the yeast fitness is at most 0.5. As for A21G G23A G58C, the yeast fitness worked out at 0.537. Take A21G G38C A40U G44C G67A A69C: the yeast fitness is at most 0.5. The result for A21G C46U G56A C61G reads at most 0.5; that for A21G C27G C31G, 0.523; that for A21G G25C A69C, 0.744. For the variant A21G C22U C29G A45C, the yeast fitness turned out to be 0.515.

In the case of A21G C22U G41C, the yeast fitness is 0.66. Consider A21G C31G A45G, for which the yeast fitness was found to be 0.938. The result for A21G C33U G44C A70C reads at most 0.5.

With A21G C27U C55A, the yeast fitness was 0.701. The result for A21G C29G C55U A69C reads at most 0.5; that for A21G C46U C62U, 1.1; that for A21G G25C C29A G58A, 0.54. The result for A21G C31G G63A reads 0.774; that for A21G C46U C55G, 0.603; that for A21G C66U A69U, 0.771. As to A21G C33A A40C, the yeast fitness came to 0.527. The result for A21G C29U G39A A45U reads 0.547; that for A21G C33A G41C, at most 0.5. For A21G C29U G41C A69U, the yeast fitness came out at 0.63. Regarding A21G C30U G68C, the yeast fitness stood at 0.582. In the case of A21G C30A C33G U47C U59A C66U it was at most 0.5.

In the case of A21G A65U, the yeast fitness stood at 0.848.

On to A21G A65C, for which the yeast fitness came out at 0.924. For A21G C34U A37G C60A, the yeast fitness worked out at 0.651. In the case of A21G C34G C61U A70C it was 0.555; in that of A21G C29G U47G, at most 0.5.

In the case of A21G C49U G63C, the yeast fitness was at most 0.5. In the case of A21G C22U G63C A69C it was 0.524; in that of A21G C34G G63A G67C, at most 0.5; in that of A21G C29U C34U C55A C60G, at most 0.5. The result for A21G C60G reads 0.667; that for A21G C24U G44C, 0.583. In the case of A21G C31G A70G it was 0.787; in that of A21G A70U, 1; in that of A21G G23A C27G A37U G44A C49U G67C A69U, at most 0.5.

In the case of A21G C24G A37U C49A, the yeast fitness was at most 0.5. The result for A21G G23A C27G A37U G44A C49U reads 0.564; that for A21G C22U A36G U53C A57C A69U, at most 0.5. As for A21G C34U, the yeast fitness was 0.701. The result for A21G C34G reads 0.598; that for A21G C31U U35C C61U C66U, at most 0.5. The result for A21G C31G A69C reads 0.755; that for A21G C27A A37U G50A, 0.531; that for A21G G39C A42C, 0.563. In the case of A21G G23A A57U A70U it was at most 0.5; in that of A21G C22A, 0.834. On to A21G C22U, for which the yeast fitness came to 0.683. Regarding A21G C46A A70C, the yeast fitness amounted to 1.07. As for A21G C31A A42G, the yeast fitness was found to be 0.561.

Take A21G G23A C27G C61U A69C: the yeast fitness is at most 0.5.

As for A21G C34U C55G, the yeast fitness was at most 0.5. On to A21G G23A C46A, for which the yeast fitness stood at 0.543.

In the case of A21G C29U A57G, the yeast fitness turned out to be 0.602. In the case of A21G C33U C60U it was 0.603. A21G C33U C60A: the yeast fitness is at most 0.5.

A21G C22U C24U A37U A45G C46G G68C: the yeast fitness is at most 0.5. Consider A21G C27A A36U A40G, for which the yeast fitness is 0.587. The result for A21G C30G C55U reads 0.682; that for A21G C22U C60A, at most 0.5; that for A21G C29U G41C A42G U53G A57C, at most 0.5. Take A21G C29A: the yeast fitness amounted to 0.693. For the variant A21G C29G, the yeast fitness was 0.625. In the case of A21G C24U A36U C66U A69U it was at most 0.5; in that of A21G G39C, 0.732; in that of A21G G25C C27G A42C, at most 0.5.

Take A21G C27A A37U C46U C66U: the yeast fitness is at most 0.5. The result for A21G C61G C66U A69U reads at most 0.5.

As to A21G A69C, the yeast fitness was 0.932. With A21G C31G, the yeast fitness came out at 1.05. A21G C33U G51C: the yeast fitness is at most 0.5. Regarding A21G G39A G44C, the yeast fitness was at most 0.5. In the case of A21G C27G G67A it was at most 0.5; in that of A21G C30G U54G A65G G68U A70C, at most 0.5; in that of A21G G23A A45C G52A A69C, 0.521. With A21G C34G C61U, the yeast fitness worked out at 0.722.

For A21G G23A C34G A36U A57C C66U, the yeast fitness is at most 0.5. In the case of A21G C33G G38A G63A it was at most 0.5. Turning to A21G C27A C34G G38A G63C, the yeast fitness was at most 0.5. A21G C33A G51A A57U A65U: the yeast fitness was at most 0.5. The result for A21G C22A C55A G67C reads at most 0.5; that for A21G C29U G38A C62U G67C, 0.629; that for A21G G25C, 1.04.

Take A21G C49G: the yeast fitness amounted to 1.13. In the case of A21G C49A it was 0.736; in that of A21G C27A G39C C55U A65C, at most 0.5; in that of A21G C29U A45U, 0.86. In the case of A21G C24G G48C it was at most 0.5; in that of A21G C22U C66U G68C, at most 0.5; in that of A21G G23A G52C, at most 0.5. Take A21G C34U G48A G67A: the yeast fitness is at most 0.5. As for A21G G23C U28A, the yeast fitness is at most 0.5. In the case of A21G G39A G63A A70G it was 0.619; in that of A21G G23A C31U A45C C60A C66U, at most 0.5; in that of A21G C33U U59A, at most 0.5. In the case of A21G A57U it was 0.97; in that of A21G A57G, 0.875.

Turning to A21G C27A A37U G50A C66U, the yeast fitness was at most 0.5.

On to A21G C61U, for which the yeast fitness was found to be 1.

With A21G C61G, the yeast fitness was 0.654. Turning to A21G C61A, the yeast fitness was 0.645.

Take A21G C31U U35C A40G A65U: the yeast fitness is at most 0.5. In the case of A21G C31U A37G C62G it was at most 0.5; in that of A21G G39A A70G, 0.872. Turning to A21G C24G, the yeast fitness stood at 0.642. The result for A21G C24A reads 0.661; that for A21G G23A C31U G63C A69U, at most 0.5; that for A21G C22U C55U, 0.567. In the case of A21G C29U A45U G67U it was at most 0.5; in that of A21G C30G G51C, at most 0.5.

In the case of A21G C27A G67C, the yeast fitness is at most 0.5.

As for A21G G38A, the yeast fitness is 0.881. The result for A21G C27U G38C G68C reads at most 0.5. For A21G C27U A37U A45U C62G, the yeast fitness was at most 0.5.

With A21G C49U C62G, the yeast fitness is 0.566. The result for A21G C49U C62A reads 0.602; that for A21G C66A, 0.701. For A21G C22A G56A, the yeast fitness is 0.763. In the case of A21G G23A A57U C61G it was 0.623; in that of A21G C22U G67A, 0.575.
